In ChEMBL document CHEMBL1140412, “F-18 stilbenes as PET imaging agents for detecting beta-amyloid plaques in the brain” (J Med Chem, 2005):

How the values were obtained:
[1] = biological target: Amyloid-beta precursor protein (Homo sapiens, UniProt P05067); assay: Inhibition constant for I-125-IMPY binding to amyloid plaques in Alzheimers disease brain homogenates; assay type: tissue-based
Method in brief: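 Competition binding in pooled postmortem AD cortical homogenates (dissected gray/white matter, ~100 mg wet tissue/ml PBS pH 7.4; 20-50 μg per tube). [¹²⁵I]IMPY at 0.04-0.06 nM; inhibitors 10^-5-10^-10 M in PBS with 0.1% BSA. Nonspecific binding with 600 nM IMPY. Incubated 2 hr at 37°C, GF/B filtration, PBS washes, gamma counting. Ki from nonlinear regression.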

[2] = Biodistribution in ICR mouse liver 30 min. after iv injection of [18F]-compound in 0.1% bovine serum albumin solution, n = 3; assay type: ADME, organism-based; details: in vivo, 0.5 h
Method in brief: (§1)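 Male ICR mice (22-25 g) under isoflurane anesthesia received 0.15 mL of 0.1% BSA solution containing 5-10 μCi [¹⁸F]tracer by tail-vein injection; n = 3 per time point. Killed by cervical dislocation, organs removed, weighed and gamma-counted. %dose/g derived from sample counts vs. diluted initial dose; blood total activity assumed as 7% of body weight. Mean ± SD.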

[3] = Biodistribution in ICR mouse brain 2 min. after iv injection of [18F]-compound in 0.1% bovine serum albumin solution, n = 3; assay type: ADME, organism-based; details: in vivo; method in brief: as §1
[4] = Biodistribution in ICR mouse blood 30 min. after iv injection of [18F]-compound in 0.1% bovine serum albumin solution, n = 3; assay type: ADME, organism-based; details: in vivo, 0.5 h; method in brief: as §1
[5] = Biodistribution in ICR mouse spleen 2 hr after iv injection of [18F]-compound in 0.1% bovine serum albumin solution, n = 3; assay type: ADME, organism-based; details: in vivo; method in brief: as §1
[6] = Biodistribution in ICR mouse spleen 30 min. after iv injection of [18F]-compound in 0.1% bovine serum albumin solution, n = 3; assay type: ADME, organism-based; details: in vivo, 0.5 h; method in brief: as §1
[7] = Biodistribution in ICR mouse bone 30 min. after iv injection of [18F]-compound in 0.1% bovine serum albumin solution, n = 3; assay type: ADME, organism-based, Bone element; details: in vivo, 0.5 h; method in brief: as §1
[8] = Biodistribution in ICR mouse lung 2 hr after iv injection of [18F]-compound in 0.1% bovine serum albumin solution, n = 3; assay type: ADME, organism-based; details: in vivo; method in brief: as §1
[9] = Biodistribution in ICR mouse blood 1 hr after iv injection of [18F]-compound in 0.1% bovine serum albumin solution, n = 3; assay type: ADME, organism-based; details: in vivo; method in brief: as §1
[10] = Biodistribution in ICR mouse spleen 2 min. after iv injection of [18F]-compound in 0.1% bovine serum albumin solution, n = 3; assay type: ADME, organism-based; details: in vivo; method in brief: as §1
[11] = Biodistribution in ICR mouse bone 1 hr after iv injection of [18F]-compound in 0.1% bovine serum albumin solution, n = 3; assay type: ADME, organism-based, Bone element; details: in vivo; method in brief: as §1
[12] = Biodistribution in ICR mouse skin 30 min. after iv injection of [18F]-compound in 0.1% bovine serum albumin solution, n = 3; assay type: ADME, organism-based, Zone of skin; details: in vivo, 0.5 h; method in brief: as §1
[13] = Biodistribution in ICR mouse kidney 2 min. after iv injection of [18F]-compound in 0.1% bovine serum albumin solution, n = 3; assay type: ADME, organism-based; details: in vivo; method in brief: as §1
[14] = Biodistribution in ICR mouse kidney 1 hr after iv injection of [18F]-compound in 0.1% bovine serum albumin solution, n = 3; assay type: ADME, organism-based; details: in vivo; method in brief: as §1
[15] = Biodistribution in ICR mouse bone 2 hr after iv injection of [18F]-compound in 0.1% bovine serum albumin solution, n = 3; assay type: ADME, organism-based, Bone element; details: in vivo; method in brief: as §1
[16] = Biodistribution in ICR mouse heart 2 min. after iv injection of [18F]-compound in 0.1% bovine serum albumin solution, n = 3; assay type: ADME, organism-based; details: in vivo; method in brief: as §1
[17] = Biodistribution in ICR mouse bone 2 min. after iv injection of [18F]-compound in 0.1% bovine serum albumin solution, n = 3; assay type: ADME, organism-based, Bone element; details: in vivo; method in brief: as §1
[18] = Biodistribution in ICR mouse kidney 2 hr after iv injection of [18F]-compound in 0.1% bovine serum albumin solution, n = 3; assay type: ADME, organism-based; details: in vivo; method in brief: as §1
[19] = Biodistribution in ICR mouse lung 2 min. after iv injection of [18F]-compound in 0.1% bovine serum albumin solution, n = 3; assay type: ADME, organism-based; details: in vivo; method in brief: as §1
[20] = Biodistribution in ICR mouse muscle 2 hr after iv injection of [18F]-compound in 0.1% bovine serum albumin solution, n = 3; assay type: ADME, organism-based, Muscle tissue; details: in vivo; method in brief: as §1
[21] = Biodistribution in ICR mouse skin 2 min. after iv injection of [18F]-compound in 0.1% bovine serum albumin solution, n = 3; assay type: ADME, organism-based, Zone of skin; details: in vivo; method in brief: as §1
[22] = Biodistribution in ICR mouse lung 1 hr after iv injection of [18F]-compound in 0.1% bovine serum albumin solution, n = 3; assay type: ADME, organism-based; details: in vivo; method in brief: as §1
[23] = Biodistribution in ICR mouse skin 1 hr after iv injection of [18F]-compound in 0.1% bovine serum albumin solution, n = 3; assay type: ADME, organism-based, Zone of skin; details: in vivo; method in brief: as §1
[24] = Biodistribution in ICR mouse heart 1 hr after iv injection of [18F]-compound in 0.1% bovine serum albumin solution, n = 3; assay type: ADME, organism-based; details: in vivo; method in brief: as §1
[25] = Biodistribution in ICR mouse liver 2 hr after iv injection of [18F]-compound in 0.1% bovine serum albumin solution, n = 3; assay type: ADME, organism-based; details: in vivo; method in brief: as §1
[26] = Biodistribution in ICR mouse skin 2 hr after iv injection of [18F]-compound in 0.1% bovine serum albumin solution, n = 3; assay type: ADME, organism-based, Zone of skin; details: in vivo; method in brief: as §1
[27] = Biodistribution in ICR mouse blood 2 hr after iv injection of [18F]-compound in 0.1% bovine serum albumin solution, n = 3; assay type: ADME, organism-based; details: in vivo; method in brief: as §1
[28] = Biodistribution in ICR mouse liver 2 min. after iv injection of [18F]-compound in 0.1% bovine serum albumin solution, n = 3; assay type: ADME, organism-based; details: in vivo; method in brief: as §1
[29] = Biodistribution in ICR mouse heart 30 min. after iv injection of [18F]-compound in 0.1% bovine serum albumin solution, n = 3; assay type: ADME, organism-based; details: in vivo, 0.5 h; method in brief: as §1
[30] = Biodistribution in ICR mouse muscle 30 min. after iv injection of [18F]-compound in 0.1% bovine serum albumin solution, n = 3; assay type: ADME, organism-based, Muscle tissue; details: in vivo, 0.5 h; method in brief: as §1
[31] = Biodistribution in ICR mouse muscle 2 min. after iv injection of [18F]-compound in 0.1% bovine serum albumin solution, n = 3; assay type: ADME, organism-based, Muscle tissue; details: in vivo; method in brief: as §1
[32] = Biodistribution in ICR mouse kidney 30 min. after iv injection of [18F]-compound in 0.1% bovine serum albumin solution, n = 3; assay type: ADME, organism-based; details: in vivo, 0.5 h; method in brief: as §1
[33] = Biodistribution in ICR mouse lung 30 min. after iv injection of [18F]-compound in 0.1% bovine serum albumin solution, n = 3; assay type: ADME, organism-based; details: in vivo, 0.5 h; method in brief: as §1
[34] = Biodistribution in ICR mouse brain 1 hr after iv injection of [18F]-compound in 0.1% bovine serum albumin solution, n = 3; assay type: ADME, organism-based; details: in vivo; method in brief: as §1
[35] = Biodistribution in ICR mouse brain 2 hr after iv injection of [18F]-compound in 0.1% bovine serum albumin solution, n = 3; assay type: ADME, organism-based; details: in vivo; method in brief: as §1
[36] = Biodistribution in ICR mouse muscle 1 hr after iv injection of [18F]-compound in 0.1% bovine serum albumin solution, n = 3; assay type: ADME, organism-based, Muscle tissue; details: in vivo; method in brief: as §1
[37] = Biodistribution in ICR mouse heart 2 hr after iv injection of [18F]-compound in 0.1% bovine serum albumin solution, n = 3; assay type: ADME, organism-based; details: in vivo; method in brief: as §1
[38] = Biodistribution in ICR mouse spleen 1 hr after iv injection of [18F]-compound in 0.1% bovine serum albumin solution, n = 3; assay type: ADME, organism-based; details: in vivo; method in brief: as §1
[39] = Biodistribution in ICR mouse brain 30 min. after iv injection of [18F]-compound in 0.1% bovine serum albumin solution, n = 3; assay type: ADME, organism-based; details: in vivo, 0.5 h; method in brief: as §1
[40] = Biodistribution in ICR mouse liver 1 hr after iv injection of [18F]-compound in 0.1% bovine serum albumin solution, n = 3; assay type: ADME, organism-based; details: in vivo; method in brief: as §1
[41] = Biodistribution in ICR mouse blood 2 min. after iv injection of [18F]-compound in 0.1% bovine serum albumin solution, n = 3; assay type: ADME, organism-based; details: in vivo; method in brief: as §1

Amyloid-beta precursor protein, sequence (P05067 whole entry): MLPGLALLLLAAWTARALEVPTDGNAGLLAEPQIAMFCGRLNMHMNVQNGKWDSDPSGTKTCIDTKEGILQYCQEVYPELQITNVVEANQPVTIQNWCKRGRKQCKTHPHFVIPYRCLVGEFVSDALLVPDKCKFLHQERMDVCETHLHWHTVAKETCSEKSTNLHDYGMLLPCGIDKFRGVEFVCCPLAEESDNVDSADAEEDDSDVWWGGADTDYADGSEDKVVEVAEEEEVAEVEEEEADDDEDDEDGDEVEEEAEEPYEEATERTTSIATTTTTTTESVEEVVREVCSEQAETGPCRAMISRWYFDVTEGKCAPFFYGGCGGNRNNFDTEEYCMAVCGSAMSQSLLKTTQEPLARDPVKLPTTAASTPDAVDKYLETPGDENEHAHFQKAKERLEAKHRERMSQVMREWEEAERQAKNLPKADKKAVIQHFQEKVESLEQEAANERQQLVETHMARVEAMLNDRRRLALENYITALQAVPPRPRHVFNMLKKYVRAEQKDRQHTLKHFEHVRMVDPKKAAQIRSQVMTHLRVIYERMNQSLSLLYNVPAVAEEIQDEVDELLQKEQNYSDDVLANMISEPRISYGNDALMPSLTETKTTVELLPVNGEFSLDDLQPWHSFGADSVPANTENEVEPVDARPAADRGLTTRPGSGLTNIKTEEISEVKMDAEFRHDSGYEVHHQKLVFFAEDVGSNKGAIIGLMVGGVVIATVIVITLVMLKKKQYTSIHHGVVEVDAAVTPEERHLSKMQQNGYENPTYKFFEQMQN

Q: Which Ki [1] does the source give for Nc1ccc(/C=C/c2ccc(OCC(CO)CF)cc2)cc1 (stereo not given) here?
A: 0.015 µM

Q: With CNc1ccc(/C=C/c2ccc(OCC(CO)CO)cc2)cc1 as the compound, how does the Ki [1] read?
A: 0.0325 µM

Q: Which Ki [1] does the source give for Nc1ccc(/C=C/c2ccc(O)cc2)cc1 here?
A: 0.095 µM

Q: With CN(C)c1ccc(/C=C/c2ccc(OCC(CO)C[18F])cc2)cc1 (stereo not given) as the compound, how does the Biodistribution [2] read?
A: 14.65 %Dose/g

Q: And the Biodistribution [3]?
A: 5.55 %Dose/g

Q: And the Biodistribution [4]?
A: 1.65 %Dose/g

Q: What about the Biodistribution [5] of the same compound?
A: 0.99 %Dose/g

Q: And the Ki [1]?
A: 0.015 µM

Q: What about the Biodistribution [6] of the same compound?
A: 2.45 %Dose/g

Q: What about the Biodistribution [7] of the same compound?
A: 2.06 %Dose/g

Q: And the Biodistribution [8]?
A: 3.74 %Dose/g

Q: And the Biodistribution [9]?
A: 1.51 %Dose/g

Q: What about the Biodistribution [10] of the same compound?
A: 4.43 %Dose/g

Q: What about the Biodistribution [11] of the same compound?
A: 6.5 %Dose/g

Q: What about the Biodistribution [12] of the same compound?
A: 1.69 %Dose/g

Q: What about the Biodistribution [13] of the same compound?
A: 13.32 %Dose/g

Q: What about the Biodistribution [14] of the same compound?
A: 2.97 %Dose/g

Q: What about the Biodistribution [15] of the same compound?
A: 8.63 %Dose/g

Q: And the Biodistribution [16]?
A: 10.43 %Dose/g

Q: And the Biodistribution [17]?
A: 1.57 %Dose/g

Q: What about the Biodistribution [18] of the same compound?
A: 2.19 %Dose/g

Q: And the Biodistribution [19]?
A: 93.4 %Dose/g

Q: And the Biodistribution [20]?
A: 0.66 %Dose/g

Q: And the Biodistribution [21]?
A: 0.67 %Dose/g

Q: And the Biodistribution [22]?
A: 5 %Dose/g

Q: What about the Biodistribution [23] of the same compound?
A: 1.65 %Dose/g

Q: And the Biodistribution [24]?
A: 1.45 %Dose/g

Q: And the Biodistribution [25]?
A: 9.51 %Dose/g

Q: What about the Biodistribution [26] of the same compound?
A: 1 %Dose/g

Q: And the Biodistribution [27]?
A: 1.18 %Dose/g

Q: And the Biodistribution [28]?
A: 14.13 %Dose/g

Q: What about the Biodistribution [29] of the same compound?
A: 2.76 %Dose/g

Q: What about the Biodistribution [30] of the same compound?
A: 1.53 %Dose/g

Q: And the Biodistribution [31]?
A: 0.84 %Dose/g

Q: And the Biodistribution [32]?
A: 4.64 %Dose/g

Q: What about the Biodistribution [33] of the same compound?
A: 12.93 %Dose/g

Q: What about the Biodistribution [34] of the same compound?
A: 2.97 %Dose/g

Q: What about the Biodistribution [35] of the same compound?
A: 1.37 %Dose/g

Q: And the Biodistribution [36]?
A: 1.22 %Dose/g

Q: What about the Biodistribution [37] of the same compound?
A: 0.91 %Dose/g

Q: What about the Biodistribution [38] of the same compound?
A: 1.24 %Dose/g

Q: And the Biodistribution [39]?
A: 5.21 %Dose/g

Q: What about the Biodistribution [40] of the same compound?
A: 13.46 %Dose/g

Q: What about the Biodistribution [41] of the same compound?
A: 1.79 %Dose/g

Q: With CN(C)c1ccc(/C=C/c2ccc(OCC3COC(C)(C)OC3)cc2)cc1 as the compound, how does the Ki [1] read?
A: 0.059 µM
